# Activity calls are given as the source filed them. No cut-off for these calls is given here.
# Legend:
# Pseudomonas aeruginosa [1] = test: Antibacterial activity against 24_A2 allele containing Pseudomonas aeruginosa PAO1 H1106 mutant strain with lon::lux mutation assessed as fold decrease in MIC after 24 hrs by broth microdilution technique relative to wild type; assay type: functional
# Procedure, shortened: (§1)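 Broth microdilution MIC with P. aeruginosa PAO1 H103 (wild type), Tn5-lux insertion mutants or complemented strain. Overnight LB cultures grown at 37°C with agitation, diluted 1:1,000 in LB. Antimicrobials made fresh daily. Growth scored after 24 h at 37°C. Four independent repeats; mode reported.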
# Pseudomonas aeruginosa [2] = test: Antibacterial activity against 63_H5 allele containing Pseudomonas aeruginosa PAO1 H1133 mutant strain with nfxB::lux mutation after 24 hrs by broth microdilution technique; assay type: functional; procedure, shortened: as §1
# Pseudomonas aeruginosa [3] = test: Antibacterial activity against 31_C9 allele containing Pseudomonas aeruginosa PAO1 H1104 mutant strain with lon::lux mutation after 24 hrs by broth microdilution technique; assay type: functional; procedure, shortened: as §1
# Pseudomonas aeruginosa [4] = test: Antibacterial activity against 53_F11 allele containing Pseudomonas aeruginosa PAO1 H1124 mutant strain with PA5279::lux mutation after 24 hrs by broth microdilution technique; assay type: functional; procedure, shortened: as §1
# Pseudomonas aeruginosa [5] = test: Antibacterial activity against Pseudomonas aeruginosa PAO1 H1105/lon+c mutant strain with lon::lux/lon+ mutation after 24 hrs by broth microdilution technique; assay type: functional; procedure, shortened: as §1
# Pseudomonas aeruginosa [6] = test: Antibacterial activity against 74_D9 allele containing Pseudomonas aeruginosa PAO1 H1105 mutant strain with lon::lux mutation after 24 hrs by broth microdilution technique; assay type: functional; procedure, shortened: as §1
# Pseudomonas aeruginosa [7] = test: Antibacterial activity against 16_G12 allele containing Pseudomonas aeruginosa PAO1 H1125 mutant strain with recG::lux mutation after 24 hrs by broth microdilution technique; assay type: functional; procedure, shortened: as §1
# Pseudomonas aeruginosa [8] = test: Antibacterial activity against Pseudomonas aeruginosa PAO1 H1105/lon+ mutant strain with lon::lux mutation assessed as fold decrease in MIC after 24 hrs by broth microdilution technique relative to wild type; assay type: functional; procedure, shortened: as §1
# Pseudomonas aeruginosa [9] = test: Antibacterial activity against wild type Pseudomonas aeruginosa PAO1 H103 after 24 hrs by broth microdilution technique; assay type: functional; procedure, shortened: as §1
# Pseudomonas aeruginosa [10] = test: Antibacterial activity against 75_F11 allele containing Pseudomonas aeruginosa PAO1 H1136 mutant strain with PA5455::lux mutation after 24 hrs by broth microdilution technique; assay type: functional; procedure, shortened: as §1
# Pseudomonas aeruginosa [11] = test: Antibacterial activity against 24_A2 allele containing Pseudomonas aeruginosa PAO1 H1106 mutant strain with lon::lux mutation after 24 hrs by broth microdilution technique; assay type: functional; procedure, shortened: as §1
# Pseudomonas aeruginosa [12] = test: Antibacterial activity against 6_G1 allele containing Pseudomonas aeruginosa PAO1 H1121 mutant strain with PA4961::lux mutation after 24 hrs by broth microdilution technique; assay type: functional; procedure, shortened: as §1
# Pseudomonas aeruginosa [13] = test: Antibacterial activity against 74_D9 allele containing Pseudomonas aeruginosa PAO1 H1105 mutant strain with lon::lux mutation assessed as fold decrease in MIC after 24 hrs by broth microdilution technique relative to wild type; assay type: functional; procedure, shortened: as §1
# Pseudomonas aeruginosa [14] = test: Antibacterial activity against 70_H3 allele containing Pseudomonas aeruginosa PAO1 H1129 mutant strain with rnt::lux mutation after 24 hrs by broth microdilution technique; assay type: functional; procedure, shortened: as §1
# Pseudomonas aeruginosa [15] = test: Antibacterial activity against 69_C12 allele containing Pseudomonas aeruginosa PAO1 H1109 mutant strain with recA::lux mutation after 24 hrs by broth microdilution technique; assay type: functional; procedure, shortened: as §1
# Pseudomonas aeruginosa [16] = test: Antibacterial activity against 31_C9 allele containing Pseudomonas aeruginosa PAO1 H1104 mutant strain with lon::lux mutation assessed as fold decrease in MIC after 24 hrs by broth microdilution technique relative to wild type; assay type: functional; procedure, shortened: as §1
# Pseudomonas aeruginosa [17] = test: Antimicrobial activity in 0.01 ug/ml pretreated Pseudomonas aeruginosa PAO1 H103 at 2 times MIC after overnight incubation by adaptive resistance assay; assay type: functional, organism-based
# Procedure, shortened: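 Modified time-kill with PAO1 H103 grown to mid-log (OD600 0.5–0.6) in LB at 37°C with or without ciprofloxacin 0.01 or 0.03 µg/ml. Cells were pelleted, washed in prewarmed PBS pH 7.4, resuspended in prewarmed LB with ciprofloxacin 0.2 µg/ml (2× MIC) and shaken at 37°C. Samples taken every 15–20 min for 2 h and plated on LB agar for overnight CFU counts at 37°C. Four independent experiments.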
# Pseudomonas aeruginosa [18] = test: Effect on morphological change in Pseudomonas aeruginosa PAO1 H1105/lon+ assessed as restoration of cell division at 0.03 ug/ml by Grams staining-based light microscopy
# Pseudomonas aeruginosa [19] = test: Effect on morphological change in Pseudomonas aeruginosa PAO1 H1105/lon+ assessed as elongation in cell length at 0.03 ug/ml by Grams staining-based light microscopy
# Pseudomonas aeruginosa [20] = test: Effect on morphological change in Pseudomonas aeruginosa PAO1 H1105 assessed as elongation in cell length at 0.03 ug/ml by Grams staining-based light microscopy; assay type: functional, organism-based
# Pseudomonas aeruginosa [21] = test: Drug resistance in Pseudomonas aeruginosa PAO1 H1105 assessed as survivality at 0.0075 ug/ml after overnight incubation by adaptive resistance assay; assay type: functional, organism-based
# Pseudomonas aeruginosa [22] = test: Increase in lon gene expression in Pseudomonas aeruginosa PAO1 H1105 mutant strain with lon::lux mutation assessed as incese in lon::lux fusion at 0.3 times MIC by luminescence assay relative to control; assay type: functional, organism-based
Compound,fold change (FC) (Pseudomonas aeruginosa [1]),"MIC (Pseudomonas aeruginosa [2]; PAO1 H1133, 24 h) [mg/L]","MIC (Pseudomonas aeruginosa [3]; PAO1 H1104, 24 h) [mg/L]","MIC (Pseudomonas aeruginosa [4]; PAO1 H1124, 24 h) [mg/L]",MIC (Pseudomonas aeruginosa [5]) [mg/L],"MIC (Pseudomonas aeruginosa [6]; PAO1 H1105, 24 h) [mg/L]","MIC (Pseudomonas aeruginosa [7]; PAO1 H1125, 24 h) [mg/L]",fold change (FC) (Pseudomonas aeruginosa [8]),"MIC (Pseudomonas aeruginosa [9]; PAO1 H103, 24 h) [mg/L]","MIC (Pseudomonas aeruginosa [10]; PAO1 H1136, 24 h) [mg/L]","MIC (Pseudomonas aeruginosa [11]; PAO1 H1106, 24 h) [mg/L]","MIC (Pseudomonas aeruginosa [12]; PAO1 H1121, 24 h) [mg/L]",fold change (FC) (Pseudomonas aeruginosa [13]),"MIC (Pseudomonas aeruginosa [14]; PAO1 H1129, 24 h) [mg/L]","MIC (Pseudomonas aeruginosa [15]; PAO1 H1109, 24 h) [mg/L]",fold change (FC) (Pseudomonas aeruginosa [16]),further results
CCn1cc(C(=O)O)c(=O)c2ccc(C)nc21 [NALIDIXIC ACID],2,512,128,128,256,128,128,1,256,512,128,128,2,512,256,2,–
C[C@@H](O)[C@H]1C(=O)N2C(C(=O)O)=C(SCCNC=N)C[C@H]12 [IMIPENEM ANHYDROUS],–,1,1,1,1,1,1,–,1,1,1,1,–,1,1,–,–
GENTAMICIN,–,–,–,–,–,–,–,–,–,–,–,–,–,–,–,–,MIC (Pseudomonas aeruginosa [2]): 2 mg/L; MIC (Pseudomonas aeruginosa [3]): 2 mg/L; MIC (Pseudomonas aeruginosa [4]): 2 mg/L; MIC (Pseudomonas aeruginosa [6]): 2 mg/L; MIC (Pseudomonas aeruginosa [7]): 2 µM; MIC (Pseudomonas aeruginosa [9]): 2 mg/L; MIC (Pseudomonas aeruginosa [10]): 2 mg/L; MIC (Pseudomonas aeruginosa [11]): 2 mg/L; MIC (Pseudomonas aeruginosa [12]): 2 mg/L; MIC (Pseudomonas aeruginosa [14]): 2 mg/L; MIC (Pseudomonas aeruginosa [15]): 2 mg/L
O=C(O)c1cn(C2CC2)c2cc(N3CCNCC3)c(F)cc2c1=O [CIPROFLOXACIN],4,0.8,0.025,0.05,0.1,0.025,0.025,1,0.1,0.4,0.025,0.05,4,0.4,0.05,4,Activity (Pseudomonas aeruginosa [17]): inactive; Activity (Pseudomonas aeruginosa [18]): Active; Activity (Pseudomonas aeruginosa [19]): inactive; Activity (Pseudomonas aeruginosa [20]): inactive; Activity (Pseudomonas aeruginosa [21]): inactive; Activity (Pseudomonas aeruginosa [22]): Active
CCn1cc(C(=O)O)c(=O)c2cc(F)c(N3CCNCC3)cc21 [NORFLOXACIN],2,> 0.6,0.15,0.15,0.3,0.075,0.15,1,0.3,> 0.6,0.15,0.075,4,> 0.6,0.075,2,–

# — ChEMBL document CHEMBL1151431, “Role of lon, an ATP-dependent protease homolog, in resistance of Pseudomonas aeruginosa to ciprofloxacin” (2007)
